Results from different studies.
Lines come from different studies, so protocols differ.
Observed: metabolic stability
Species: human
Sample: liver microsomes

The microsomal CLint of `FC(F)(F)c1ccccc1-c1nc(N2CCC(c3ccccn3)C2)c2ccccc2n1` (centres unmarked) is reported as 199 µL/min/mg.
For `C[S+]([O-])c1ccc(-c2c(-c3ccccn3)nc3n2CCC3)cc1` (centres unmarked), the microsomal CLint was under 3 µL/min/mg (3 µM, pH 7.4).
The microsomal CLint of `NC(=O)C1CCN(c2nc(-c3ccccn3)nc3ccccc23)C1` (centres unmarked) is reported as 37 µL/min/mg.
For `COc1ccc(Nc2ccnc3ccc(-c4ccc(S(=O)(=O)N5CCOCC5)cc4)cc23)cc1C`, the microsomal CLint was 131 µL/min/mg.
The microsomal CLint of `Cc1cccnc1CNc1nc(-c2ccccn2)nc2ccccc12` is reported as 64 µL/min/mg.
For `COc1ccnc(-c2nc3ccc(OC)cn3c2Nc2ccc(F)cc2)c1`, the microsomal CLint was 240 µL/min/mg (3 µM, pH 7.4).
`COc1cc2[nH]c(C)c(-c3ccc(O)cc3)c(=O)c2cc1Cl` gave a microsomal CLint of under 7 µL/min/mg (1 µM).
For `C[C@H](C(=O)N[C@@H]1COc2ccccc2[C@H]1S(C)(=O)=O)c1ccc(F)cc1`, the microsomal CLint was 2 µL/min/mg (1 µM).
The microsomal CLint of `Fc1ccc(N(CC2CC2)c2c(-c3ccccn3)nc3ccccn23)cc1` is reported as 110 µL/min/mg (3 µM, pH 7.4).
With `COc1cc2[nH]c(C)c(-c3ccccc3C)c(=O)c2cc1Cl` the microsomal CLint was 25 µL/min/mg (1 µM).
For `O=S(=O)(c1ccc(-c2ccc3ncccc3c2)cc1)N1CCOCC1`, the microsomal CLint was 13.3 µL/min/mg.
The microsomal CLint of `O=c1[nH]c(=S)n(Cc2ccc(Cl)cc2CNCC(F)(F)F)c2cc[nH]c12` is reported as 8.2 µL/min/mg.
`Cc1cc(NC(=O)Nc2ccc3c(c2)OC(F)(F)O3)cc(C(F)(F)F)n1` gave a microsomal CLint of under 7 µL/min/mg.
For `c1ccc(C2CCN(c3nc(-c4ccn[nH]4)nc4ccccc34)C2)nc1` (centres unmarked), the microsomal CLint was 46 µL/min/mg.
The microsomal CLint of `CCC(F)(F)c1nc2nc(C)cc(Nc3ccc(S(F)(F)(F)(F)F)cc3)n2n1` is reported as under 6 µL/min/mg (1 µM, pH 7.4).
With `Fc1cccc(Nc2nc(-c3ccccn3)nc3ccccc23)c1` the microsomal CLint was 81 µL/min/mg.
The microsomal CLint of `COc1cc2[nH]c(C)c(-c3ccc(C(C)=O)cc3)c(=O)c2cc1Cl` is reported as 11 µL/min/mg (1 µM).
The microsomal CLint of `c1ccc(C2CCN(c3nc(-c4cnn5c4CCCC5)nc4ccccc34)C2)nc1` (centres unmarked) is reported as 176 µL/min/mg.
The microsomal CLint of `Fc1ccc(Nc2c(-c3ccccn3)nc3ccccn23)c(F)c1` is reported as 96 µL/min/mg (3 µM, pH 7.4).
`c1ccc(-c2nc(N3CCc4cccnc4C3)c3ccccc3n2)nc1` gave a microsomal CLint of 64 µL/min/mg.
The microsomal CLint of `Cc1nnc(Nc2ccnc3ccc(-c4ccc(S(=O)(=O)N5CCOCC5)cc4)cc23)nc1C` is reported as 114 µL/min/mg.
For `c1ccc(-c2nc(N3CCCC3)c3ccccc3n2)nc1`, the microsomal CLint was 62 µL/min/mg.
With `COc1ccn2c(Nc3ccccc3F)c(-c3ccncn3)nc2c1` the microsomal CLint was 120 µL/min/mg (3 µM, pH 7.4).
`CCOC(=O)c1c(-c2cccc(Cl)c2)[nH]c2cc(OC)c(F)cc2c1=O` gave a microsomal CLint of under 4 µL/min/mg (19.8 µM, pH 7.4).
`COc1cc2[nH]c(C)c(-c3cccc(CO)c3)c(=O)c2cc1Cl` gave a microsomal CLint of under 7 µL/min/mg (1 µM).
The microsomal CLint of `CN(c1ccc(F)cc1)c1c(-c2ccc(F)cn2)nc2ccccn12` is reported as 220 µL/min/mg (3 µM, pH 7.4).
